Source: article PMC10839685 (iScience, 2024)
Several values for one entry are separate records, joined by “and”; a condition that tells them apart may be missing. Equal values may be shown once. Entries after “also recorded” stand apart in the source; their conditions may differ.

Assays:
[1] = molecular target: T1, E. coli agmatinase (EcAGM) (Escherichia coli, UniProt P60651); test: E. coli agmatinase; type: biochemical; conditions: for Ki: EcAGM, competitive inhibition, pH 7.5, 100 mM HEPES, 2 mM MnCl2, substrate agmatine
T1 sequence (P60651 1-306): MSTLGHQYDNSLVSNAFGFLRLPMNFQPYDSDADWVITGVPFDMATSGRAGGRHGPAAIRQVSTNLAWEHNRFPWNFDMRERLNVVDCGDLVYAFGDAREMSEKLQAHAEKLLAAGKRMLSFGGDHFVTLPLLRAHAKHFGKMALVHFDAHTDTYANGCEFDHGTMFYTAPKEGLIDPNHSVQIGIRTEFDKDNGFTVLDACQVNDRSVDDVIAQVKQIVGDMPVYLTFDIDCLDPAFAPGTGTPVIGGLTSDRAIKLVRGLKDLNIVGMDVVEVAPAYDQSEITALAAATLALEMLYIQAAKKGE

[2] = system: human imidazoline receptors (I1, I2); conditions: cited from earlier work
AgDI from E. faecalis = conditions: substrate, cited from earlier work
[3] = molecular target: C. butyricum agmatinase (CbAGM) (Clostridium butyricum, UniProt C4IHF6); type: biochemical; conditions: 5000 µM
C. butyricum agmatinase (CbAGM), sequence (C4IHF6 1-283): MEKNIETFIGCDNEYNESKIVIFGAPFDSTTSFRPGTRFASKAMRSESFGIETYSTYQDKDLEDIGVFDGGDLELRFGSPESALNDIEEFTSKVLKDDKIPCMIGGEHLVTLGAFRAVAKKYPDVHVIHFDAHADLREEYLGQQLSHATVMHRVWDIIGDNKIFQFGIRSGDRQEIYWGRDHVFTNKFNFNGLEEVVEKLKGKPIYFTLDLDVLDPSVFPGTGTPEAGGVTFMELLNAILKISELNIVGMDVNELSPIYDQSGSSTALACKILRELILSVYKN

[4] = system: E. faecalis agmatine deiminase (AgDI); test: Agmatine deiminase activity, GDH coupled enzyme assay; type: biochemical, Enterococcus faecalis; conditions: pH 7.5
How it was run: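 His-tagged, codon-optimized E. faecalis AgDI was expressed in E. coli (LB without added metal, 1 mM IPTG, 16°C, 20 h) and purified by Ni-affinity chromatography. Agmatine-initiated ammonia release was coupled to GDH (2.5 U/mL) with 5 mM 2-oxoglutarate, 0.3 mM NADH and 0.8 mM ADP in HEPES-NaOH pH 7.5. Initial rates came from continuous A340 (ε 6220 M⁻¹cm⁻¹, 0.56 cm path).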

[5] = system: EcAGM, CbAGM, GpuA, AGMAT, ARG1 and ARG2; test: HPLC analysis for metformin transformation by purified enzymes; type: in vitro ADME; conditions: 1 mM metformin, 10 μg purified enzyme, 20 mM CHES pH 9, overnight
How it was run: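 His-tagged enzymes were expressed in E. coli BL21(DE3) and purified by Ni-affinity IMAC. ARG2 and AGMAT were mitochondrial-signal truncations (ARG2 Δ1-24/Δ331-354, AGMAT Δ1-35). Metformin was incubated with each enzyme, then analysed by reversed-phase C18 HPLC with an isocratic mobile phase of 75:25 (v/v) acetonitrile:10 mM potassium phosphate pH 6.6, which separates guanylurea from metformin.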

[6] = cited from earlier work
[7] = 1000–2000 mg daily; cited from earlier work
type 2 diabetes patients = conditions: cited from earlier work
[8] = molecular target: serine hydroxymethyltransferase 2; conditions: read-out: Ki, serine hydroxymethyltransferase 2; mixed inhibition; cited from earlier work
human PEN2 protein = conditions: cited from earlier work
complex IV = conditions: cited from earlier work

For `[H]/N=C(/N)N/C(=N/[H])NCCc1ccccc1` [phenformin], which Ki [1] is on record?
Its Ki is 600 µM.

With `NCCCCN=C(N)N` [agmatine] as the compound, how does the “binding and agonism at human imidazoline receptors (I1, I2)” value [2] read?
Its value is “micromolar range”.

And the Km (AgDI from E. faecalis; read-out: KM, AgDI from E. faecalis)?
Its Km is 35 µM.

And the “kcat, AgDI from E. faecalis” value (AgDI from E. faecalis)?
Its value is 840 s⁻¹.

Which Ki [1] does the source give for `CCCCNC(=N)NC(=N)N` [buformin] here?
The Ki was 100 µM.

With `CN(C)C(=N)N=C(N)N` [metformin] as the compound, how does the “predicted reduction in the maximum velocity of EcAGM-like enzymes” value ([1]; 5 mM metformin, 20 μM agmatine, steady state Michaelis-Menten model) read?
Its value is 83%.

What about the Ki [1] of the same compound?
The Ki was 1100 µM and 1000 µM and ~1000 µM.

And the “predicted reduction in the maximum velocity of CbAGM-like enzymes” value [3]?
The value was 27%.

What about the “inhibition of agmatine deiminase (AgDI)” value ([4]; 50 mM metformin) of the same compound?
The value was “not inhibited”.

What about the “inhibition of agmatine deiminase (AgDI)” value ([4]; 50 mM metformin, listed as Metformin) of the same compound?
The value was “does not inhibit”.

And the “transformation of metformin by ureohydrolase homologs” value [5]?
Its value is “No metabolism; also recorded: No transformation”.

And the “concentration of metformin in the human gut” value [6]?
Its value is 1000 to 10000 µM.

What about the “fraction excreted into wastewater” value [7] of the same compound?
The value was > 80%.

What about the “effectiveness of intravenous administration in type 2 diabetes patients” value (type 2 diabetes patients) of the same compound?
The value was “little or no effectiveness”.

What about the Ki [8] of the same compound?
The Ki was 13000 µM.

What about the “binding constant, human PEN2 protein” value (human PEN2 protein) of the same compound?
Its value is “micromolar range”.

What about the “inhibitory concentration, mitochondrial respiration proteins like complex IV” value (complex IV) of the same compound?
Its value is “hundreds of micromolar”.

Which Ki [1] does the source give for `CC(C)=CCN=C(N)N` [galegine] here?
The Ki was 7 µM.

And the “inhibition of agmatine deiminase (AgDI)” value ([4]; 5 mM galegine)?
Its value is “not inhibited”.
